In ChEMBL document CHEMBL3120138, “Glucocorticoid receptor modulators informed by crystallography lead to a new rationale for receptor selectivity, function, and implications for structure-based design” (J Med Chem, 2014):
Activity calls are given as the source filed them. No cut-off for these calls is given here.

How the values were obtained:
[1] = biological target: T1, Glucocorticoid receptor (Homo sapiens, UniProt P04150); assay: Displacement of [3H]-dexamethasone from human glucocorticoid receptor expressed in HEK293 cells; format: cell-based
T1 sequence (P04150 whole entry): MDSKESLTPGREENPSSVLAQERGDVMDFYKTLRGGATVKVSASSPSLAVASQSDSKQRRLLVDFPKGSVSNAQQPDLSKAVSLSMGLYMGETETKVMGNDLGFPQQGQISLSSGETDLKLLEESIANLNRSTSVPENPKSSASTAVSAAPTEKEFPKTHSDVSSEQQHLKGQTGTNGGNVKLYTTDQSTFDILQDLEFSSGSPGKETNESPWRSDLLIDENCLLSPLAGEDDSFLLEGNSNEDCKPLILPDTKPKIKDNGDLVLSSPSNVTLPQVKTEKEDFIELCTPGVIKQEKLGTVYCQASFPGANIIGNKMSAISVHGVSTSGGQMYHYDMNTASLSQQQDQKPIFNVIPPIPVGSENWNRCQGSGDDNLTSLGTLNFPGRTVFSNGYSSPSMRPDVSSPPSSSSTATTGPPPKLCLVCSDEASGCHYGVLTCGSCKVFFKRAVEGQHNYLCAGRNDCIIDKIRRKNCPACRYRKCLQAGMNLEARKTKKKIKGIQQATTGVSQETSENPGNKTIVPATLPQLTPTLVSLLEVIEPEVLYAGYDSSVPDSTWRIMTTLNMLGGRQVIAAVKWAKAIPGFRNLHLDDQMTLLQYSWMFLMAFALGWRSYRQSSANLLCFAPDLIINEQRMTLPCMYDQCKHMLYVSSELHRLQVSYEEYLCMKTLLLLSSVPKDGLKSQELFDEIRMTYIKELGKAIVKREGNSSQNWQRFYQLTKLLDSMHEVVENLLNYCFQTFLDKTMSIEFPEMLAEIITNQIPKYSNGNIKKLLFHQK

[2] = biological target: T2, Mineralocorticoid receptor (Homo sapiens, UniProt P08235); assay: Displacement of [3H]-aldosterone from human mineralocorticoid receptor expressed in HEK293 cells; format: cell-based
T2 sequence (P08235 whole entry): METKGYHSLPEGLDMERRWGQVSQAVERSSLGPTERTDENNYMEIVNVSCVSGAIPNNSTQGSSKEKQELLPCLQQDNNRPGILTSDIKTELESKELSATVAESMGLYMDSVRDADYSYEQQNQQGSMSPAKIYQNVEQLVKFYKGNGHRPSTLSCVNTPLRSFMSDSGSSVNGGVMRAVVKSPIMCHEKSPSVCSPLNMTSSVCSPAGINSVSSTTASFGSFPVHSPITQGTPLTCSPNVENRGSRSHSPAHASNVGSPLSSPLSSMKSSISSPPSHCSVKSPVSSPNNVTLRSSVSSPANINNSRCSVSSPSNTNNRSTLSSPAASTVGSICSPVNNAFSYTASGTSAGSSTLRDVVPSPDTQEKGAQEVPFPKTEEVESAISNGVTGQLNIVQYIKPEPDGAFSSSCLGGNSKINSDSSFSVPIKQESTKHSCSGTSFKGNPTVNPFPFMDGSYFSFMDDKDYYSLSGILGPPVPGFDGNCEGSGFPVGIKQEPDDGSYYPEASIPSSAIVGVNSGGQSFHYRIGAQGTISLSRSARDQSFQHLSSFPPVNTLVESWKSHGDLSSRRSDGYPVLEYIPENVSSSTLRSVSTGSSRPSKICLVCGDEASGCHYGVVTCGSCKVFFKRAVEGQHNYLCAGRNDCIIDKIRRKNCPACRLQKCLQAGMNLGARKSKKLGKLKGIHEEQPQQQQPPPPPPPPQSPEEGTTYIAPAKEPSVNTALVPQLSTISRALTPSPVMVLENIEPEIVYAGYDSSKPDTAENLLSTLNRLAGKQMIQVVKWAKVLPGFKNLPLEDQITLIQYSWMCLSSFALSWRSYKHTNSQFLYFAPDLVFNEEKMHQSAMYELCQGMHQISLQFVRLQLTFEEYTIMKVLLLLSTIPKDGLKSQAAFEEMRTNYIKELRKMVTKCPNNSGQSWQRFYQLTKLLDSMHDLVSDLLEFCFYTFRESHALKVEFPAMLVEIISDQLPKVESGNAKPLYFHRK
Outline: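 Competition binding used lysates of HEK293 cells overexpressing the human receptor. The tracer was ³H-aldosterone for MR and ³H-methyltrienolone for PR. Competitor was tested from 0.01 nM to 10 μM. IC50 was converted to Ki by Cheng–Prusoff. Values are means of at least three experiments, each run in triplicate.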

[3] = Tmax in Lewis rat collagen-induced arthritis model at 3 to 30 mg/kg, po after 15 days; format: ADME, organism-based; parameters: dose 3-30 mg/kg, route oral; details: in vivo
[4] = tested on: Rattus norvegicus; assay: Antiinflammatory activity in Lewis rat collagen-induced arthritis model assessed as reduction of paw diameter AUC at 3 to 30 mg/kg, po administered for 15 days measured during compound dosing; format: functional, organism-based
Outline: (§1)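 Female Lewis rats received collagen injected at the tail base, and disease developed over 14 d. Responding rats (groups of n = 10) were then dosed orally once daily for the next 15 d. Ankle/paw diameter was measured throughout the live phase and summarised as AUC. Hindpaw histology was scored blind from 0 (normal) to 5 (vehicle-level). Statistics used Student's t test vs vehicle, p < 0.01.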

[5] = tested on: Rattus norvegicus; assay: Antiinflammatory activity in Lewis rat collagen-induced arthritis model assessed as reduction of joint inflammation at 30 mg/kg, po administered for 15 days; format: functional, organism-based; parameters: dose 30 mg/kg; outline: as §1
[6] = tested on: Rattus norvegicus; assay: Antiinflammatory activity in po dosed Sprague-Dawley rat assessed as inhibition of carrageenan-induced IL-1beta secretion incubated for 2 hrs prior to carrageenan challenge measured after 5 hrs by ELISA; format: functional
Outline: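 Male Sprague-Dawley rats (n = 5/group) were dosed at t = 0, and carrageenan was injected into the rear footpad at 2 h. At 5 h the animals were euthanised and the hindpaws weighed to measure edema. Paw exudate was assayed for IL-1β by ELISA.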

[7] = tested on: Rattus norvegicus; assay: Antiinflammatory activity in po dosed Sprague-Dawley rat assessed as inhibition of carrageenan-induced paw edema incubated for 2 hrs prior to carrageenan challenge measured after 5 hrs […]; format: functional
[8] = AUC in Sprague-Dawley rat at 3 mg/kg, iv; format: ADME, organism-based; parameters: dose 3 mg/kg, route intravenous; details: plasma
Outline: (§2)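 Cannulated male Sprague-Dawley rats, fasted overnight, given a single 3 mpk dose at t = 0. The iv vehicle was 20% microemulsion/80% DI water and the po vehicle CMC/tween in DI water. Plasma was analysed for parent compound by LC/MS-MS, and exposure, half-life, Vd, clearance and bioavailability were calculated.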

[9] = Clearance in Sprague-Dawley rat at 3 mg/kg, iv; format: ADME, organism-based; parameters: dose 3 mg/kg, route intravenous; details: in vivo; outline: as §2
[10] = Oral bioavailability in Sprague-Dawley rat at 3 mg/kg; format: ADME, organism-based; details: in vivo; outline: as §2
[11] = Half life in Sprague-Dawley rat at 3 mg/kg, iv; format: ADME, organism-based; parameters: dose 3 mg/kg, route intravenous; details: in vivo; outline: as §2
[12] = Antiinflammatory activity in PMA-differentiated human U937 cells assessed as inhibition of LPS-induced TNFalpha production incubated for 60 mins prior to LPS challenge measured after 24 hrs; format: functional, cell-based; details: U-937
Outline: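 U-937 cells (100 000/well) were differentiated with 20 nM PMA overnight at 37 °C, then refed with PMA-free medium. Cells were pretreated with compound for 60 min, then stimulated with LPS (stock 400 ng/mL) for 24 h at 37 °C. Secreted TNFα was measured by EIA/RIA. Ten-point half-log dilutions were used, each concentration in triplicate.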

Ki [1] [nM]	Ki [2] [nM]	Tmax [3] [h]	AUC [8] [ng·h/mL]	clearance [9] [mL/min/kg]	bioavailability [10] [%]	half-life [11] [h]	IC50 [12] [nM]	SMILES	Activity [4]	Activity [5]	ED50 [6] [mg/kg]	ED50 [7] [mg/kg]
0.146	0.967							CC/C(=C1/c2ccccc2COc2ccccc21)c1cccc(NS(C)(=O)=O)c1				
0.226	2.48							CS(=O)(=O)Nc1cccc(C=C2c3ccccc3CCc3ccccc32)c1				
0.268	6.1	1	1490	56	100	1.4	19.1	CC/C(=C1\c2ccccc2OCc2cccc(OC)c21)c1cccc(NS(C)(=O)=O)c1	Active	Active	1.7	2.8
0.257	0.342							C/C(=C1/c2ccccc2COc2ccccc21)c1cccc(NS(C)(=O)=O)c1				
